ChEMBL document CHEMBL4680079, “Discovery of a Quinoline-4-carboxamide Derivative with a Novel Mechanism of Action, Multistage Antimalarial Activity, and Potent in Vivo Efficacy” (J Med Chem, 2016)
≈ marks a conversion by molar mass, not a printed value.

Assays:
Plasmodium falciparum [1] = experiment: Antiplasmodial activity against chloroquine-sensitive Plasmodium falciparum 3D7 infected in human red blood cells assessed as growth inhibition by SYBR Green fluorescence assay; assay type: functional, organism-based, RBC; details: 3D7, Erythrocyte
Procedure, shortened: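 P. falciparum 3D7 grown in 5% human red cells in RPMI 1640 (pH 7.3) with 0.5% Albumax II, hypoxanthine and gentamicin at 37°C under 1% O₂/3% CO₂. Growth measured by SYBR green fluorescence (ex 485/em 528 nm), with mefloquine as assay control. EC50 calculated.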

MRC5 = experiment: Antiproliferative activity against human MRC5 cells assessed as reduction in cell viability after 68 hrs by resazurin dye based fluorescence assay; details: MRC5, 68 h
Procedure, shortened: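 MRC-5 fibroblasts plated overnight as monolayers, exposed to compound pre-diluted in MEM for 68 h. Resazurin then added (final 50 μM) for 3 h, fluorescence read at ex 528/em 590 nm. Signal converted to % inhibition against high- and no-inhibition controls. Plates accepted at Z' > 0.5.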

[2] = Permeability of the compound at 10 uM incubated for 5 hrs by UPLC-MS/MS analysis based PAMPA method; assay type: ADME; details: read-out: permeability
Procedure, shortened: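 PAMPA run on a lipid-oil-lipid tri-layer filter at pH 7.4. Compound at 10 μM in PBS (DMSO ≤5%) in donor wells, PBS in acceptor wells, kept 5 h at room temperature. Both compartments quantified by UPLC-MS/MS. Data accepted only when recovery exceeded 70%.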

Plasmodium falciparum [3] = experiment: Antiplasmodial activity against late stage (IV/V) Plasmodium falciparum NF54 gametocytes transfected with GFP-LUC assessed as growth inhibition incubated for 72 hrs by mitotracker Red-CMXROS dye based fluorescence microscopic analysis; assay type: functional, organism-based; details: NF54, 72 h
Procedure, shortened: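 NF54 pfs16-LUC-GFP stage IV–V gametocytes (10% parasitaemia, 0.1% haematocrit) exposed to compound in 0.4% DMSO, three concentrations per log, for 72 h at 37°C under 5% CO2/5% O2/90% N2. MitoTracker Red CM-H2Xros then added for 16 h and viable gametocytes counted by imaging.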

[4] = Kinetic aqueous solubility of the compound by laser nephelometry; assay type: physicochemical; details: read-out: Kinetic_solubility
Procedure, shortened: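 Kinetic solubility measured by laser nephelometry. DMSO serial dilutions diluted into water to give final 100–5 μg/mL at 1.0% DMSO. Read immediately, in triplicate aliquots.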

[5] = Intrinsic clearance in CD1 mouse liver microsomes at 0.5 uM in presence of NADPH incubated upto 30 mins by UPLC-MS/MS analysis; assay type: ADME, Microsome; details: 0.5 h
Procedure, shortened: (§1)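 Compound at 0.5 μM incubated with female CD1 mouse, male Sprague-Dawley rat or pooled human liver microsomes (0.5 mg/mL, 50 mM potassium phosphate, pH 7.4). Reaction started with excess NADPH. Samples taken at 0-30 min, quenched in acetonitrile, analysed by UPLC-MS/MS. Verapamil used as control, single time course.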

[6] = Intrinsic clearance in Sprague-Dawley rat liver microsomes at 0.5 uM in presence of NADPH incubated upto 30 mins by UPLC-MS/MS analysis; assay type: ADME, Microsome; details: 0.5 h; procedure, shortened: as §1
[7] = Intrinsic clearance in human liver microsomes at 0.5 uM in presence of NADPH incubated upto 30 mins by UPLC-MS/MS analysis; assay type: ADME, Microsome; details: 0.5 h; procedure, shortened: as §1
Plasmodium berghei [8] = experiment: Antiplasmodial activity against Plasmodium berghei ANKA infected in NMRI mouse assessed as reduction in parasitemia at 1 mg/kg, po QD for 4 days; assay type: functional; set-up: scale not given: the % may be the effect or the level left; details: time 4 day
Procedure, shortened: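 Female NMRI mice (n=3 per group, randomized, not blinded) infected with GFP-transfected P. berghei ANKA. Oral dosing once daily for 4 days in 10% DMSO/40% PEG400/50% water or HPMC suspension vehicle. Parasitaemia measured by flow cytometry on blood collected 96 h after infection. Mice watched for toxicity over 4 h post-dose each day.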

Plasmodium berghei [9] = experiment: Antiplasmodial activity against Plasmodium berghei ANKA infected in NMRI mouse assessed as survival days at 1 mg/kg, po QD for 4 days; assay type: functional; details: time 4 day
[10] = Protein binding in CD1 mouse plasma measured after 5 hr by UPLC-MS/MS analysis based equilibrium dialysis method; assay type: ADME, cell-free; details: mouse, 5 h
Procedure, shortened: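 Equilibrium dialysis of female CD1 mouse plasma spiked at 10 μg/mL (12-14 kDa membrane) against isotonic buffer for 5 h at ~37°C with shaking. Unbound fraction taken as the buffer/plasma peak-area ratio by UPLC-MS/MS. n=6 replicates, run in triplicate.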

[11] = molecular target: Voltage-gated inwardly rectifying potassium channel KCNH2 (Homo sapiens, UniProt Q12809); experiment: Inhibition of human ERG by IonWorks patch-clamp electrophysiology method
Procedure, shortened: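 hERG K⁺ channel inhibition measured by IonWorks patch-clamp electrophysiology. Eight-point concentration-response curves made from 3-fold serial dilutions down from the maximum final assay concentration. Each curve generated on 2 occasions.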

Plasmodium berghei [12] = experiment: Antiplasmodial activity against Plasmodium berghei ookinete form assessed as growth inhibition incubated for 22 hrs by GFP-based fluorescence microscopic analysis; assay type: functional, organism-based

Chain of Voltage-gated inwardly rectifying potassium channel KCNH2 (Q12809 whole entry): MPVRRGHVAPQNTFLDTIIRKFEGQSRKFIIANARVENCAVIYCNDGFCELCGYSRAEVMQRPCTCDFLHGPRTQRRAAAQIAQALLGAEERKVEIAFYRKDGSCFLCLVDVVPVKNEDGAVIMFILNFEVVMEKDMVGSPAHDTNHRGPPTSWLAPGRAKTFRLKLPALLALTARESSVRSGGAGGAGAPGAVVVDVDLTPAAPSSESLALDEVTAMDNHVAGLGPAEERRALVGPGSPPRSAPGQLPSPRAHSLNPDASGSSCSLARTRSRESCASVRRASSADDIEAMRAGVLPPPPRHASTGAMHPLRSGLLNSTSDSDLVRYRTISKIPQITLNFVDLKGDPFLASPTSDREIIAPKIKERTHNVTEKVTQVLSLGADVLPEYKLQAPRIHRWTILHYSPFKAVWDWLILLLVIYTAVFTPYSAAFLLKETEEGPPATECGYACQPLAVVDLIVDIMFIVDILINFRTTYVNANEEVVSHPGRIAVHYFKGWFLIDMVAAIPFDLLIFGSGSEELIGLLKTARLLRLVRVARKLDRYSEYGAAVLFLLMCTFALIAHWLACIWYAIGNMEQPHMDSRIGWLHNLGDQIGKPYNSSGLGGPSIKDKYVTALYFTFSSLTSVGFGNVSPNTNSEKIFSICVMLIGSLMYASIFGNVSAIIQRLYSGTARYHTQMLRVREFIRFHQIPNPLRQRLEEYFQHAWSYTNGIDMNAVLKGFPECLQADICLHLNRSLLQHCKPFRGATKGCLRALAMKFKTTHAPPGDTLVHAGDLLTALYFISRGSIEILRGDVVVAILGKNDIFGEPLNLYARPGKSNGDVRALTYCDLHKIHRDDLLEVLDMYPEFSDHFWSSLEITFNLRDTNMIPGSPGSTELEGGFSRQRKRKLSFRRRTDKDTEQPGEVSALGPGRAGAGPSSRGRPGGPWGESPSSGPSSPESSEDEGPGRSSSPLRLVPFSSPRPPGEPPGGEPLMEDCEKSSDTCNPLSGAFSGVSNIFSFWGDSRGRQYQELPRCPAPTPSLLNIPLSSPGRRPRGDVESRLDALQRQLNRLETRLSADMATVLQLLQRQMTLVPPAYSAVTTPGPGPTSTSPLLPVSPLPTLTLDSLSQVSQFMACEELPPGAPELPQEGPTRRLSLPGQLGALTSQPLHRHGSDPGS

| SMILES | EC50 (Plasmodium falciparum [1]) [µM] | EC50 (MRC5) [µM] | solubility kinetic [4] [µM] | CLH [5] [mL/min/g] | further results |
| --- | --- | --- | --- | --- | --- |
| Cc1ccc(-c2cc(C(=O)NCCN3CCCCC3)c3cc(Cl)ccc3n2)cc1 | 0.32 | 7 |  |  |  |
| O=C(NCCN1CCOCC1)c1cc(NCCCN2CCOCC2)nc2ccc(F)cc12 | 2.5 |  |  |  | Papp at 5 h, 10 µM [2]: 2.4 ×10⁻⁶ cm/s |
| COc1cc(C)c2c(Oc3cccc(C(F)(F)F)c3)c(OC)cc(NC(C)CCCN)c2n1 (stereo not drawn) [TAFENOQUINE] |  |  |  |  | EC50 (Plasmodium falciparum [3]): 5.25 µM |
| Cc1ccc(-c2cc(C(=O)NCCN3CCCC3)c3cc(F)ccc3n2)cc1 | 0.7 | 9 | 180 (≈ 67.9 µg/mL) | 3.4 |  |
| COc1ccc2nc3cc(Cl)ccc3c(Nc3cc(CN4CCCC4)c(O)c(CN4CCCC4)c3)c2n1 [PYRONARIDINE] |  |  |  |  | EC50 (Plasmodium falciparum [3]): 3.11 µM |
| O=C(NCCN1CCC(F)(F)C1)c1cc(NCCCN2CCOCC2)nc2ccc(F)cc12 | 18 |  |  |  | Papp at 5 h, 10 µM [2]: 8.9 ×10⁻⁶ cm/s |
| Cc1ccc(-c2cc(C(=O)Nc3cccnc3)c3cc(Br)ccc3n2)cc1 | 0.12 | 21 | 39 (≈ 16.3 µg/mL) | 5.3 |  |
| O=C(NCCN1CCCC1)c1cc(-c2cccc(CN3CCOCC3)c2)nc2ccc(F)cc12 | 11 |  |  |  |  |
| O=C(NCCN1CCCC1)c1cc(NCCN2CCCCC2)nc2ccc(F)cc12 | 8.9 | 19 |  |  |  |
| Cc1ccc(-c2cc(C(=O)NCCN(C)C)c3cc(Cl)ccc3n2)cc1 | 1.2 | 9 |  |  |  |
| O=C(NCCN1CCOCC1)c1cc(-c2ccc(CN3CCOCC3)cc2)nc2ccc(F)cc12 | 0.012 |  | > 210 | < 0.5 |  |
| O=C(NCCN1CCCC1)c1cc(-c2ccc(C(=O)N3CCOCC3)cc2)nc2ccc(F)cc12 | 0.14 | > 50 |  |  |  |
| O=C(NCCN1CCCC1)c1cc(-c2ccc(CN3CCCC3=O)cc2)nc2ccc(F)cc12 | 0.007 |  | > 217 | 2 | CLH [6]: 0.6 mL/min/g; CLH [7]: 2 mL/min/g; Papp at 5 h, 10 µM [2]: 4.9 ×10⁻⁶ cm/s; Activity (Plasmodium berghei [8]): <40% |
| C[C@@H]1CC[C@H]2[C@@H](C)C(=O)O[C@@H]3O[C@@]4(C)CC[C@@H]1[C@]32OO4 [ARTEMISININ] |  |  |  |  | EC50 (Plasmodium falciparum [3]): 0.0008 µM |
| O=C(NCCN1CCCC1)c1cc(-c2ccc(CN3CCOCC3)c(F)c2)nc2ccc(F)cc12 | 0.0006 | 19 | > 208 | 1 | Survival (Plasmodium berghei [9]): 11 days; Papp at 5 h, 10 µM [2]: 6.3 ×10⁻⁶ cm/s; Activity (Plasmodium berghei [8]): 99.8% |
| O=C(NCCN1CCCC1)c1cc(NCCC2CCOCC2)nc2ccc(F)cc12 | 0.002 | > 50 |  |  |  |
| O=C(NCCN1CCCC1)c1cc(-c2ccc(CN3CCS(=O)(=O)CC3)cc2)nc2ccc(F)cc12 | 0.0006 | 41 | 171 (≈ 87.3 µg/mL) | < 0.5 | Survival (Plasmodium berghei [9]): 7 days; CLH [6]: 0.8 mL/min/g; Papp at 5 h, 10 µM [2]: 1.4 ×10⁻⁶ cm/s; Activity (Plasmodium berghei [8]): 99% |
| Cc1ccc(-c2cc(C(=O)Nc3cccnc3)c3cc(Cl)ccc3n2)cc1 | 0.29 | 21 |  |  |  |
| O=C(NCCN1CCCC1)c1cc(N2CCC(N3CCOCC3)CC2)nc2ccc(Cl)cc12 | 0.15 | 13 | 210 (≈ 99.1 µg/mL) | 2.3 |  |

| SMILES | EC50 (Plasmodium falciparum [1]) [µM] | EC50 (MRC5) [µM] | solubility kinetic [4] [µM] | CLH [5] [mL/min/g] | further results |
| --- | --- | --- | --- | --- | --- |
| O=C(NCCN1CCCC1)c1cc(-c2ccc(CN3CCOCC3)cc2Cl)nc2ccc(F)cc12 | 0.003 | > 50 | > 201 | 0.5 | PPB [10]: 56% |
| Cc1ccc(-c2cc(C(=O)NCCCN(C)C)c3cc(Cl)ccc3n2)cc1 | 6.7 | 6 | 262 (≈ 100 µg/mL) | 1.1 |  |
| Cc1ccc(-c2cc(C(=O)Nc3cccnc3)c3ccccc3n2)cc1 | 0.99 | > 50 |  |  |  |
| CN1CCN(c2cc(C(=O)NCCN3CCCC3)c3cc(F)ccc3n2)CC1 | 34 | 20 |  |  |  |
| CN(C)c1ccc(-c2cc(C(=O)NCCN3CCCC3)c3cc(F)ccc3n2)cc1 | 0.81 | 10 |  |  |  |
| O=C(NCCN1CCCC1)c1cc(-c2ccc(N3CCOCC3)cc2)nc2ccc(F)cc12 | 0.6 | 17 |  |  |  |
| O=C(NCCN1CCCC(F)(F)C1)c1cc(NCCCN2CCOCC2)nc2ccc(F)cc12 | 36 |  |  |  | Papp at 5 h, 10 µM [2]: 12 ×10⁻⁶ cm/s |
| Cc1ccc(-c2cc(C(=O)NCCN3CCCC3)c3cc(Cl)ccc3n2)cc1 | 0.44 | 7 | 13 (≈ 5.12 µg/mL) | 2.1 |  |
| O=C(NCCN1CCCC1)c1cc(-c2ccc(S(=O)(=O)N3CCOCC3)cc2)nc2ccc(F)cc12 | 0.004 | 21 | 109 (≈ 55.9 µg/mL) | 1.9 | PPB [10]: 75%; EC50 (Plasmodium falciparum [3]): 0.152 µM; IC50 [11]: 11 µM; EC50 (Plasmodium berghei [12]): 0.015 µM; Papp at 5 h, 10 µM [2]: 2.9 ×10⁻⁶ cm/s |
| O=C(NCCN1CCCC1)c1cc(N2CCn3ccnc3C2)nc2ccc(F)cc12 | 5.8 | > 50 |  |  |  |
| O=C(NCCN1CCCC1)c1cc(N2CCC(N3CCOCC3)CC2)nc2ccc(F)cc12 | 0.68 | 25 | 220 (≈ 100 µg/mL) | 0.5 |  |
| Cc1ccc(-c2cc(C(=O)Nc3cccnc3)c3cc(F)ccc3n2)cc1 | 0.35 | 50 | 36 (≈ 12.9 µg/mL) | 8.6 |  |
| Cc1ccc(-c2cc(C(=O)NCCN3CCN(C)CC3)c3cc(Cl)ccc3n2)cc1 | 3.3 | 8 |  |  |  |
| Cc1ccc(-c2cc(C(=O)NCCN3CCOCC3)c3cc(Cl)ccc3n2)cc1 | 3.6 | 26 | 12 (≈ 4.92 µg/mL) | 11 |  |
| O=C(NCCN1CCC(F)(F)CC1)c1cc(NCCCN2CCOCC2)nc2ccc(F)cc12 | 15 |  |  |  | Papp at 5 h, 10 µM [2]: 9.4 ×10⁻⁶ cm/s |
| O=C(NCCN1CCC(F)CC1)c1cc(NCCCN2CCOCC2)nc2ccc(F)cc12 | 0.9 |  |  |  | Papp at 5 h, 10 µM [2]: 5.8 ×10⁻⁶ cm/s |
| Cc1cc(Nc2cc(C(=O)NCCN3CCCC3)c3cc(F)ccc3n2)on1 | > 50 | > 50 |  |  |  |
| O=C(NCCN1CCCC1)c1cc(NCCN2CCOCC2)nc2ccc(F)cc12 | 0.19 | 50 |  |  |  |
